Substitutions are numbered along the chain they refer to.
Tests used:
Assay type in all cases: in vitro ADME
OATP1B1*14 = biological target: T1, OATP1B1*14 (Homo sapiens, UniProt Q9Y6L6, N130D/P155T); test: Uptake into OATP1B1 variant-transfected vs wild-type HEK293 cells; conditions: for Uptake ratio as percentage of OATP1B1*14 in the same experiment: OATP1B1*14 (reference); for Uptake ratio (vs. wild‐type HEK293 cells): OATP1B1*14, 2 minutes
T1 sequence (Q9Y6L6 1-691 N130D/P155T): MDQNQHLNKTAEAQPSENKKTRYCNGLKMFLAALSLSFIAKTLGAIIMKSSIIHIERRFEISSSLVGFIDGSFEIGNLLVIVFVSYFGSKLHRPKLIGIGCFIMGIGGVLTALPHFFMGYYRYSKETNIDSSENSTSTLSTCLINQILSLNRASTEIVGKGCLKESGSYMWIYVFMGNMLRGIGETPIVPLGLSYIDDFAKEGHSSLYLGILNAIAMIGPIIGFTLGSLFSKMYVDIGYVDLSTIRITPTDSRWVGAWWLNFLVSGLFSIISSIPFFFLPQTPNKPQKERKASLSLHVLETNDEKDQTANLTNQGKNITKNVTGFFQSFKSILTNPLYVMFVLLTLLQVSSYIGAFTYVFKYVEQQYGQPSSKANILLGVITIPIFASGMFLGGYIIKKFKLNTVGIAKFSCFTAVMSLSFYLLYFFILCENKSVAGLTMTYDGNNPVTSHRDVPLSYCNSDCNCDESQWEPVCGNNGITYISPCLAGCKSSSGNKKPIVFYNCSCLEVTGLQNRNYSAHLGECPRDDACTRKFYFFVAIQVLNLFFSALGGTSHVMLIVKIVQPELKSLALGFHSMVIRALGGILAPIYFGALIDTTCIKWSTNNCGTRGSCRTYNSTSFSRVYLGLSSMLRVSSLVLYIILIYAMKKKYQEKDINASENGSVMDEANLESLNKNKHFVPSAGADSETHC

OATP2B1 = biological target: T2, OATP2B1 (Homo sapiens, UniProt O94956); test: Uptake into transporter-transfected vs wild-type HEK293 cells; conditions: rosuvastatin 1 µM, two to four minutes
T2 sequence (O94956 1-709): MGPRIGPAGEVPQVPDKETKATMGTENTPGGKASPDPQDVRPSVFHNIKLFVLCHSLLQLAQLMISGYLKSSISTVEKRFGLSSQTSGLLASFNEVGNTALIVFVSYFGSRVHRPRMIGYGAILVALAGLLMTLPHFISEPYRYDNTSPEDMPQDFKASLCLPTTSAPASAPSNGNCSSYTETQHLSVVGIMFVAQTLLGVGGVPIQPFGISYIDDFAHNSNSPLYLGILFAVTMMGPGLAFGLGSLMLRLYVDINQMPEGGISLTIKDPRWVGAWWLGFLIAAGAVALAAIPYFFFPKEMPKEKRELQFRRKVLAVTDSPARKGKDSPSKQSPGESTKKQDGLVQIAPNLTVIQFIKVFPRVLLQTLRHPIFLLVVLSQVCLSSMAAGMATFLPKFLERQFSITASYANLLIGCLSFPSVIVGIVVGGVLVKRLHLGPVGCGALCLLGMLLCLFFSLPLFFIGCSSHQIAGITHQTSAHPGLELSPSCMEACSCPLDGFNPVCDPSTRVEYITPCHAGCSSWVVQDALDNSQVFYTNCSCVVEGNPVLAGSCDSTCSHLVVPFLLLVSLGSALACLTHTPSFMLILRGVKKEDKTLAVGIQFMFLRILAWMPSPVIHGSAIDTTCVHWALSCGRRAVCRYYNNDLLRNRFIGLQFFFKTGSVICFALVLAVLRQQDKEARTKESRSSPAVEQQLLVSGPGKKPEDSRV
Summary of the method: (§1)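 HEK293 cells stably transfected with OATP1B1*1A, OATP1B3 or OATP2B1, plus wild-type cells, were seeded on poly-D-lysine plates. Culture was 48 h at 37°C in DMEM with 10% FBS, pyruvate, nonessential amino acids and GlutaMAX. Test compound was 1 µM for 2 min; rosuvastatin probe was 1 µM over 2–4 min. Cells were washed four times in ice-cold buffer and lysed in methanol with internal standard. Readouts were uptake ratio versus wild-type and glucuronide/probe ratio of ratios; mean ± SD, n=3 in one experiment.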

OATP1B1*1A = biological target: T3, OATP1B1*1A (Homo sapiens, UniProt Q9Y6L6); test: as above
T3 sequence (Q9Y6L6 1-691): T1 sequence (Q9Y6L6 1-691 N130D/P155T) with D130N, T155P
Summary of the method: as §1

[1] = experiment 1, substrate concentration 0.5 µM

Uptake ratio as percentage of OATP1B1*14 in the same experiment (OATP1B1*14; [1]): 100%
Uptake ratio as percentage of OATP1B1*14 in the same experiment (OATP1B1*14; experiment 2, substrate 1 µM): 100%
Uptake ratio (vs. wild‐type HEK293 cells) (OATP1B1*14; [1]): 15 ± 0.2
Uptake ratio (vs. wild‐type HEK293 cells) (OATP1B1*14; experiment 2, substrate 1 µM): 40 ± 3.3
Uptake ratio (vs. wild‐type HEK293 cells) (OATP1B1*14; experiment 3, substrate 1 µM): 85 ± 5.3
Uptake ratio (vs. wild‐type HEK293 cells), probe (OATP2B1): 71.1 ± 9.6
Uptake ratio (vs. wild‐type HEK293 cells) (OATP1B1*1A; experiment 3, substrate 1 µM, 2 minutes): 51 ± 1.4
Uptake ratio (vs. wild‐type HEK293 cells), probe (OATP1B1*1A; rosuvastatin 1 µM, two to four minutes): 51.3 ± 1.4
SMILES: CC(C)c1nc(N(C)S(C)(=O)=O)nc(-c2ccc(F)cc2)c1/C=C/[C@@H](O)C[C@@H](O)CC(=O)O [Rosuvastatin]
